V-ATPase pHluor – alters yeast V-ATPase proton transport. S. cerevisiae, pHLuorin cytosolic pH fluorescence. response, % at 10 µM. 350,000 tested, 0.37% active. AID 504577; in the data active = response mostly above about 7.3%, no sharp cut-off; inactive = mostly below about 5.4%; note: actives read high
HIF act – HIF pathway transcriptional activation. U2OS HRE-luciferase reporter, luminescence; normalized: DMSO 0%, desferrioxamine 100%. activation, % at 7.5 µM (by protocol). 300,000 tested, 0.32% active. AID 1910;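 active = mean activation of at least 10% of the iron chelator positive control signal, with at least half of replicates also reaching 10%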
AI-2 QS mod – modulators of Vibrio harveyi AI-2 quorum sensing system; Vibrio harveyi JMH597 AI-2 luminescence/OD600 ratio, 9 h; stronger effect = lower value; strain lacks LuxN and CqsS sensors; 0 = neutral-control median; activity change, % at 7.5 µM; 300,000 tested, 0.4% active; in the data active = activity change below about -75%, passing the limit was not always enough;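 note: luminescence divided by OD600 gain over 9 h not by final OD600 alone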
T cruzi repl – T. cruzi replication inhibition | T. cruzi beta-gal in NIH3T3, luminescence, 90 h | inhibition, % (concentration not given with the values) | 300,000 tested, 1.4% active;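 active = mean inhibition across valid replicates above about 55%, limit read from the data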;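 note: signal also drops with host cell toxicity which is not excluded here; 0% = plate median of DMSO wells and 100% = zero luminescence signal; higher percent means less beta-gal luminescence so fewer parasites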
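Material: NIH/3T3 host cells with β-galactosidase reporter T. cruzi; Input: 5,000 host fibroblasts per well; Medium: DMEM, 2% fetal bovine serum; Compound: 50 nL DMSO compound solution per well; Schedule: 3 h host attachment, then at least 90 h co-culture; Detection: luminescent β-galactosidase signal after 60 min lysis.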
Yeast superoxide – caloric restriction mimetics inhibiting age-related superoxide in yeast. 330,000 tested, 0.18% active. S. cerevisiae aged cells, superoxide DHE fluorescence; stronger effect = lower value. superoxide response (% of plate mean), % at 10 µM;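 active = superoxide response under a set limit, about three screen SD below normal, cut at about 65% in these data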;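 note: yeast aged for seven days with compound at 30 °C before DHE staining; 100% = average MFI of all compound-treated wells on the plate with controls excluded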
NRP1-CendR mod – modulators of CendR peptide binding to human neuropilin-1; 360,000 tested, 0.85% active; FAM-RPARPAR peptide binding to NRP-1, fluorescence polarization; inhibition, % at 25 µM;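 active = inhibition or corrected inhibition above about 18%, plus a signal ratio from 0.5 to 1.5, limit read from the data, passing the limit was not always enough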
Target sequence (O14786 whole entry, looked up): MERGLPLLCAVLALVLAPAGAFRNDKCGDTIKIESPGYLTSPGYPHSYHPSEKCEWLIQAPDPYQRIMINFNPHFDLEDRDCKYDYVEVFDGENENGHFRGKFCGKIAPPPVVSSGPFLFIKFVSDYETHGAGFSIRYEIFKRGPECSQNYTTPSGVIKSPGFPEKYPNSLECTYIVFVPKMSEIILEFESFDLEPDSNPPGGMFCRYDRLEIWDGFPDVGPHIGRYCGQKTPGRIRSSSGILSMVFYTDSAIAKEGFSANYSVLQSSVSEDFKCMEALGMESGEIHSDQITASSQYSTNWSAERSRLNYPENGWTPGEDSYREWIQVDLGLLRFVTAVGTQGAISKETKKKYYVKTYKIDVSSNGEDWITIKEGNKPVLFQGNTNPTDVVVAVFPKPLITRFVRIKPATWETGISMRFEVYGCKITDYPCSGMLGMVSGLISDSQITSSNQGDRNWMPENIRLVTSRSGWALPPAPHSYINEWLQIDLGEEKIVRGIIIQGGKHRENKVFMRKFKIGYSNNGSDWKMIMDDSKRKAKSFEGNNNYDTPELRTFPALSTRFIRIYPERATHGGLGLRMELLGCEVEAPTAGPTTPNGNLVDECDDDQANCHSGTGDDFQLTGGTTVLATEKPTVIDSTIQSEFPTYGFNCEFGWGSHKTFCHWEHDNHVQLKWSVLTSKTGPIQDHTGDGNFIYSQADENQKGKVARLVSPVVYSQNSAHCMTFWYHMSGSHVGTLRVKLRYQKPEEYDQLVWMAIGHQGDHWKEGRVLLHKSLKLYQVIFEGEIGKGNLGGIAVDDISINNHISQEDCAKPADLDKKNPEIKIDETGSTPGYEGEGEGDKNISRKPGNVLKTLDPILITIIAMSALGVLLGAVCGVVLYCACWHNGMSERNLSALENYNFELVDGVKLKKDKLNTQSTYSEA
* = called active by the depositor; ? = inconclusive; nt = no result shown. Compounds with a hit are over-represented: about 3% of the library has one in this group of screens.

SMILES | V-ATPase pHluor | HIF act | AI-2 QS mod | T cruzi repl | Yeast superoxide | NRP1-CendR mod
Cc1c(C(=O)Nc2ccc(S(=O)(=O)NCC3CCCO3)cc2)cccc1[N+](=O)[O-] (stereo unspecified) | 1.9 | -0.1 | 22.8 | -10.3 | 100.6 | 37.7*
CC(C)C[C@H]1COc2cc(N3CCSCC3)ccc2S(=O)(=O)N1 | nt | nt | nt | nt | nt | -6.1
Clc1ccc(/C=N/c2c(-c3ccco3)nc3ccccn23)cc1 | 0.6 | nt | 2.3 | -2.0 | 106.4 | 36.5*
COc1ccc(/C=N/Nc2cc(N3CCCC3)nc(N3CCCC3)n2)cc1 | 2.7 | 0.1 | 21.2 | 67.0* | 84.6 | 6.1
O=C(OCn1ncc(Cl)c(Cl)c1=O)c1ccc(F)cc1 | nt | -2.5 | -5.8 | 62.6* | 111.7 | nt
Cc1ccc2nc(N(CCCN(C)C)C(=O)CN3C(=O)c4ccccc4C3=O)sc2c1 | -0.2 | -1.9 | 13.6 | 61.2* | 98.7 | 1.0
COc1ccc(NC(=O)N2CCCC(C(=O)Nc3cccc(C)c3C)C2)cc1 (stereo unspecified) | 1.9 | 0.0 | 12.9 | 7.7 | 101.2 | -0.8
CCCCC1=CC2=CC(=O)C(C)(OC(=O)CC)C(=O)C2=CN1Cc1ccc(OC)cc1 (stereo unspecified) | -4.6 | 0.6 | 26.4 | 34.2 | 99.0 | 35.2*
CN1CCc2c(sc3c2c(=O)n(-c2ccccc2)c2nnc(SCc4ccc(Cl)cc4)n32)C1 | -7.0 | 0.1 | 15.4 | 61.0* | 105.1 | 7.9
C/C(=N/NS(=O)(=O)c1ccc(F)cc1)c1ccncc1 | -3.9 | -0.4 | 25.7 | -0.8 | 97.2 | -0.8
CCN(C(=O)CN1C(=O)NC2(CCc3ccccc32)C1=O)C1CCS(=O)(=O)C1 (stereo unspecified) | 1.6 | nt | nt | nt | 111.5 | 7.1
COc1ccc(-c2nc3c(n2O)CCc2c-3no[n+]2[O-])cc1 | -0.6 | 2.1 | 0.1 | -10.0 | 105.7 | -8.6
COc1cccc(-c2cc(NC=O)c3ncc(-c4cccc(C(=O)N(C)C)c4)n3c2)c1 | nt | nt | nt | nt | nt | -34.8
Oc1c(C(Nc2ccccn2)c2ccccn2)ccc2cccnc12 (stereo unspecified) | -0.7 | 13.9* | ? | 55.4* | 92.2 | -11.1
N#Cc1ccccc1Sc1ccccc1C(=O)NCC(c1ccco1)N1CCCCC1 (stereo unspecified) | 3.5 | nt | nt | nt | 142.9 | -4.3
Cc1cc(Cl)ccc1NC(=O)c1ccc2c(c1)OCO2 | 14.7* | 6.5 | 21.7 | -26.9 | 100.7 | -6.4
NC(=S)Nc1cccc2cc3ccccc3cc12 | -4.9 | 0.6 | -80.1* | -15.2 | 96.4 | 69.3
CCCCCn1c(SCc2ccncc2)nc2cc(C(=O)NCc3ccco3)ccc2c1=O | -0.7 | -0.1 | 11.2 | 27.8 | 97.2 | -8.1
CCNc1nc(NCC)nc(NC(N)=S)n1 | 6.1 | 0.1 | 31.3 | 3.0 | 104.8 | -8.7
CC(C)C(=O)N(Cc1ccc2c(c1)OCO2)Cc1ccccn1 | -2.3 | 0.6 | 15.8 | -11.1 | 108.4 | 3.5
Cc1c(C(=O)NC2CC(=O)N(c3ccc4c(c3)OCCO4)C2)cccc1[N+](=O)[O-] (stereo unspecified) | -7.3 | 0.3 | 13.1 | -2.7 | 112.9 | -2.0
Cn1cc(-c2cnc3c(NC=O)cc(-c4cccc(C(F)(F)F)c4)cn23)cn1 | nt | nt | nt | nt | nt | -19.1
C/C(=C\c1cccs1)C(=O)c1c(C)cc(C)[nH]c1=O | -3.1 | 0.0 | 10.5 | 3.0 | 91.1 | 1.5
O=C(COC(=O)c1ccc([N+](=O)[O-])s1)c1ccc[nH]1 | 39.2* | nt | nt | nt | 140.2 | -11.3
Cn1c(SCC(=O)c2c(N)n(C)c(=O)n(C)c2=O)nnc1-c1ccc(F)cc1 | -0.9 | -0.1 | 13.6 | -7.5 | 105.3 | -0.5
SMILES | V-ATPase pHluor | HIF act | AI-2 QS mod | T cruzi repl | Yeast superoxide | NRP1-CendR mod
CCOC(=O)C(O)(CC(=O)c1ccc(Cl)cc1)C(=O)OCC | 7.3 | -0.2 | 3.2 | -7.5 | 115.2 | -4.4
Cc1csc(=O)n1CC(=O)OCC(=O)Nc1cc([N+](=O)[O-])ccc1Cl | -2.5 | 0.1 | 27.2 | -15.9 | 122.6 | 15.8
CCOC(=O)C1=C(C)NC(C)=C(C(=O)OCC)C1C(=O)OCC(=O)N(C)C1CCS(=O)(=O)C1 (stereo unspecified) | 5.5 | 12.9* | -4.7 | 0.9 | 91.6 | 1.0
Cc1nn2c(SCC(=O)c3cccs3)cc(C(C)(C)C)nc2c1-c1ccccc1 | -0.6 | 0.3 | 22.6 | 58.6* | 101.3 | 6.0
COc1cccc(CNC(=O)CN2CCC(c3nc4ccc(C)cc4[nH]3)CC2)c1 | -1.5 | -1.2 | 13.1 | 55.5* | 99.0 | 9.5
C=CCNC(=O)COC(=O)c1ccc(Cl)c(S(=O)(=O)N(Cc2ccccc2)c2ccccc2)c1 | -1.6 | 0.0 | 14.4 | 3.8 | 109.2 | -3.7
COc1cc(OC)cc(C(=O)OCC(=O)Nc2nnc(-c3ccccc3)o2)c1 | -3.3 | nt | nt | nt | nt | -13.6
O=C(CN1C(=O)C2C3CC(C(Br)C3Br)C2C1=O)Nc1ccc(C(=O)O)cc1 (stereo unspecified) | 0.3 | -0.1 | -3.1 | 19.0 | 53.6* | 8.1
Cc1c(NC(=O)COC(=O)C23CC4CC(CC(O)(C4)C2)C3)c(=O)n(-c2ccccc2)n1C | -3.0 | -0.2 | 15.0 | -6.2 | 77.9 | 17.5
CCCCN(C(=O)c1c(C)[nH]c(C(=O)OCC)c1C)c1ccccc1 | -2.9 | 10.4* | 15.2 | 4.7 | 94.5 | -7.7
COc1ccc(/C=N/NS(=O)(=O)c2ccc(F)cc2)cc1COc1cc(F)ccc1[N+](=O)[O-] | -0.7 | 0.3 | 45.5 | 58.7* | 102.8 | 5.2
O=C(O)CCC(=O)NCCn1c(-c2ccccc2)csc1=Nc1ccccc1 | 0.0 | 1.5 | 25.2 | -17.8 | 123.0 | 5.5
CCOC(=O)c1ccc(NC(=O)c2ccc(NS(C)(=O)=O)cc2)cc1 | 1.0 | 0.4 | 37.8 | 2.2 | 116.9 | -21.0
C/C(=N\Nc1ccc2nncn2n1)c1ccccn1 | -0.2 | 128.7* | ? | 63.4* | 114.3 | -5.6
CN(C)CCCN(C(=O)c1ccc(S(=O)(=O)N(C)Cc2ccccc2)cc1)c1nc2cc3c(cc2s1)OCO3 | 2.5 | -1.8 | 0.4 | 34.5 | 98.8 | 8.9
Cc1ccc2cc(C#N)c(SCC(=O)N3CCCc4ccccc43)nc2c1C | -1.9 | -0.1 | 38.1 | 3.0 | 92.0 | 23.5*
COc1ccc2c(c1)C=C(CN1CCN(Cc3ccccc3C)C(CCO)C1)CO2 (stereo unspecified) | -3.5 | -0.1 | 11.5 | 55.3* | 97.0 | -17.0
CCOC(=O)c1c(CC(C)C)csc1NC=O | 2.8 | -0.1 | 11.9 | 2.4 | 99.8 | 30.4*
O=C(Nc1ccc(Cl)cc1)Nc1cc(S(=O)(=O)N2CCOCC2)ccc1N1CCCC1 | -3.0 | 0.0 | -0.2 | 26.3 | 84.5 | -6.5
O=C1C=C(CCc2ccccc2)CCC1 | 1.6 | nt | nt | nt | nt | 4.5
O=C(Cn1ncc(Cl)c(Cl)c1=O)c1ccc(Cl)cc1 | -0.2 | -5.5 | -39.8 | 75.5* | 102.6 | 3.0
Cc1ccc(O)c(CNc2nccs2)c1 | 1.8 | 0.2 | -38.8 | -1.5 | 102.4 | -12.5
COC(=O)c1ccc2c(=O)n(CCCCCC(=O)N3CCN(c4ccccc4)CC3)c(=O)[nH]c2c1 | 1.3 | -0.6 | 24.5 | 12.6 | 106.9 | 8.9
Cc1cccc(N2CCN(S(=O)(=O)c3ccc(Cl)nc3)CC2C)c1 (stereo unspecified) | -3.8 | nt | nt | nt | 87.4 | 26.8*

High-throughput results from PubChem.
